# From ChEMBL document CHEMBL1926657, “Novel bioactive metabolites of dipyrone (metamizol)” (Bioorg Med Chem, 2012)
# Activity calls are given as the source filed them. No cut-off for these calls is given here.
# Experiments:
# [1] = biological target: T1, Transient receptor potential cation channel subfamily V member 1 (Homo sapiens, UniProt Q8NER1); assay: Inhibition of TRPV1
# [2] = biological target: Cannabinoid receptor 1 (Homo sapiens, UniProt P21554); assay: Displacement of [3H]CP-55940 from human recombinant CB1 receptor expressed in HEK cells; type: cell-based, HEK293
# [3] = species on record: Mus musculus; assay: Inhibition of COX-mediated PGE2 production in C57BL/6 mouse brain homogenate at 100 nM to 100 uM; type: tissue-based
# Outline: (§1)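 Mouse brain homogenate (20 µg) made on ice in 50 mM Tris pH 7.4 with 1 mM phenol and protease inhibitors, then incubated with inhibitor or vehicle. Reaction started with 150 µM arachidonic acid at 37°C, stopped after 5 min by acidifying to pH 2.5 with 1% formic acid. Prostanoids extracted in ethyl acetate/hexane (7:1), and PGE2 or 6-keto-PGF1α quantified by GC-MS/MS.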
# [4] = biological target: Cannabinoid receptor 2 (Homo sapiens, UniProt P34972); assay: Displacement of [3H]CP-55940 from human recombinant CB2 receptor expressed in HEK cells; type: cell-based, HEK293
# [5] = species on record: Mus musculus; assay: (§2) Inhibition of COX-mediated 6-keto-PGF1alpha production in C57BL/6 mouse brain homogenate; type: tissue-based; outline: as §1
# [6] = as §2; type: tissue-based; outline: as §1
# [7] = species on record: Mus musculus; assay: Inhibition of PGE2 production in LPS-stimulated COX-1 knockout C57BL/6 mouse brain homogenate measured after 6 hrs; type: functional; conditions: C57BL/6, Brain
# Outline: (§3)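 COX-1−/− or COX-2−/− mice injected i.p. with LPS 50 µg kg−1; brains taken 6 h later and homogenised in Tris pH 7.4/phenol/protease-inhibitor buffer. COX activity measured with inhibitor or vehicle: 150 µM arachidonic acid, 37°C, 5 min, formic acid stop to pH 2.5. PGE2 extracted in ethyl acetate/hexane and measured by GC-MS/MS.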
# [8] = Inhibition of COX-mediated PGE2 production in C57BL/6 mouse brain homogenate measured after 6 hrs in presence of FAAH inhibitor URB532; type: tissue-based
# [9] = species on record: Mus musculus; assay: Ratio of IC50 for COX-mediated PGE2 production in C57BL/6 mouse brain homogenate measured after 6 hrs in absence of FAAH inhibitor URB532 to IC50 for COX-mediated PGE2 production in C57BL/6 mouse brain homogenate measured after 6 hrs in presence of FAAH inhibitor URB532; type: tissue-based
# [10] = species on record: Mus musculus; assay: Inhibition of PGE2 production in LPS-stimulated COX-2 knockout C57BL/6 mouse brain homogenate at 0.4 uM measured after 6 hrs; type: functional; outline: as §3
# [11] = species on record: Mus musculus; assay: (§4) Inhibition of COX-mediated PGE2 production in C57BL/6 mouse brain homogenate; type: tissue-based; outline: as §1
# [12] = as §4; type: tissue-based; outline: as §1
# [13] = species on record: Mus musculus; assay: Inhibition of PGE2 production in LPS-stimulated COX-2 knockout C57BL/6 mouse brain homogenate measured after 6 hrs; type: functional; conditions: C57BL/6, Brain; outline: as §3
# [14] = species on record: Mus musculus; assay: Inhibition of PGE2 production in LPS-stimulated COX-1 knockout C57BL/6 mouse brain homogenate at 0.8 uM measured after 6 hrs; type: functional; outline: as §3
# [15] = biological target: T1, Transient receptor potential cation channel subfamily V member 1; assay: Agonist activity at TRPV1; type: functional
# [16] = tested on: Spleen; assay: Prodrug activation in C57BL/6 mouse spleen assessed as formation of arachidonoyl-4-methylaminoantipyrin at 600 mg/kg, po administered daily measured after 120 hrs; type: organism-based; set-up: dose 600 mg/kg, route oral; conditions: in vivo
# Outline: (§5)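 Dipyrone was given in the drinking water, and mice were killed on day 2 (48 h) or day 5 (120 h) under isoflurane. Tissue was extracted with diisopropyl ether/ethyl acetate 1:3, dried and taken up in acetonitrile/water 9:1. The amides were measured by LC-MS/MS on a C18 column. Semi-quantification used external calibration with 10, 100 and 1000 pg standards.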
# [17] = tested on: Spleen; assay: Prodrug activation in C57BL/6 mouse spleen assessed as formation of arachidonoyl-4-aminoantipyrin at 600 mg/kg, po administered daily measured after 120 hrs; type: organism-based; set-up: dose 600 mg/kg, route oral; conditions: in vivo; outline: as §5
# [18] = tested on: Brain; assay: Prodrug activation in FAAH wild type C57BL/6 mouse brain assessed as formation of arachidonoyl-4-aminoantipyrin at 600 mg/kg, po administered daily measured after 120 hrs; type: organism-based; set-up: dose 600 mg/kg, route oral; conditions: in vivo; outline: as §5
# [19] = tested on: Brain; assay: Prodrug activation in FAAH wild type C57BL/6 mouse brain assessed as formation of arachidonoyl-4-methylaminoantipyrin at 600 mg/kg, po administered daily measured after 48 hrs; type: organism-based; set-up: dose 600 mg/kg, route oral; conditions: in vivo; outline: as §5
# [20] = tested on: Spleen; assay: Prodrug activation in C57BL/6 mouse spleen assessed as formation of arachidonoyl-4-aminoantipyrin at 600 mg/kg, po administered daily measured after 48 hrs; type: organism-based; set-up: dose 600 mg/kg, route oral; conditions: in vivo; outline: as §5
# [21] = tested on: Brain; assay: Prodrug activation in FAAH wild type C57BL/6 mouse brain assessed as formation of arachidonoyl-4-aminoantipyrin at 600 mg/kg, po administered daily measured after 48 hrs; type: organism-based; set-up: dose 600 mg/kg, route oral; conditions: in vivo; outline: as §5
# [22] = tested on: Spleen; assay: Prodrug activation in C57BL/6 mouse spleen assessed as formation of arachidonoyl-4-methylaminoantipyrin at 600 mg/kg, po administered daily measured after 48 hrs; type: organism-based; set-up: dose 600 mg/kg, route oral; conditions: in vivo; outline: as §5
# [23] = Prodrug activation in C57BL/6 mouse CSF assessed as formation of arachidonoyl-4-aminoantipyrin at 600 mg/kg, po administered daily measured after 48 hrs; type: organism-based, Cerebrospinal fluid; set-up: dose 600 mg/kg, route oral; conditions: in vivo; outline: as §5
# [24] = tested on: Brain; assay: Prodrug activation in FAAH wild type C57BL/6 mouse brain assessed as formation of arachidonoyl-4-methylaminoantipyrin at 600 mg/kg, po administered daily measured after 120 hrs; type: organism-based; set-up: dose 600 mg/kg, route oral; conditions: in vivo; outline: as §5
# [25] = Prodrug activation in C57BL/6 mouse CSF assessed as formation of arachidonoyl-4-methylaminoantipyrin at 600 mg/kg, po administered daily measured after 48 hrs; type: organism-based, Cerebrospinal fluid; set-up: dose 600 mg/kg, route oral; conditions: in vivo; outline: as §5
# [26] = Prodrug activation in C57BL/6 mouse CSF assessed as formation of arachidonoyl-4-aminoantipyrin at 600 mg/kg, po administered daily measured after 120 hrs; type: organism-based, Cerebrospinal fluid; set-up: dose 600 mg/kg, route oral; conditions: in vivo; outline: as §5
# [27] = Prodrug activation in C57BL/6 mouse CSF assessed as formation of arachidonoyl-4-methylaminoantipyrin at 600 mg/kg, po administered daily measured after 120 hrs; type: organism-based, Cerebrospinal fluid; set-up: dose 600 mg/kg, route oral; conditions: in vivo; outline: as §5
# [28] = biological target: T2, Prostaglandin G/H synthase 1 (Mus musculus, UniProt P22437); assay: Inhibition of COX-1 in C57BL/6 mouse brain homogenate; type: tissue-based
# T2 sequence (P22437 whole entry): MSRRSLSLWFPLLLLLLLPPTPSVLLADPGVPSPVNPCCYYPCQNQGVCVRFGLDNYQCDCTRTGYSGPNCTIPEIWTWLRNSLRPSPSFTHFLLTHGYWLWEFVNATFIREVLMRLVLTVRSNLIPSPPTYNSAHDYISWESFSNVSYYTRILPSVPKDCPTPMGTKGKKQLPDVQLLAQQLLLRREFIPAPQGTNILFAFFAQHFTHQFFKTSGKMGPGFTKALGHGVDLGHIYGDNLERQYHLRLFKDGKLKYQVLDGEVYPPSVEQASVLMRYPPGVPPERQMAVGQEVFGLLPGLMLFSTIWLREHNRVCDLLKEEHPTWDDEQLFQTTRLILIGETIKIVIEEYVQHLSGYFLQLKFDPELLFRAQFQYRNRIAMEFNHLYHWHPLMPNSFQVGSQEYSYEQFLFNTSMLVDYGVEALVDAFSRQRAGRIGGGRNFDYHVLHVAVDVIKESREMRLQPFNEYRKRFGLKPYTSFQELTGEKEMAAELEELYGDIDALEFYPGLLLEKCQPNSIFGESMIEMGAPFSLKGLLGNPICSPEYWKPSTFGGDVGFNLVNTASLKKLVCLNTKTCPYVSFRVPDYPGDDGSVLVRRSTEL
# Outline: (§6)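 Brain homogenate from C57BL/6 mice was prepared on ice in 50 mM Tris pH 7.4 with 1 mM phenol and protease inhibitors. 20 µg of homogenate was incubated with inhibitor or vehicle. The reaction was started with 150 µM arachidonic acid at 37°C and stopped after 5 min with formic acid to pH 2.5. Prostanoids were extracted with ethyl acetate/hexane 7:1. PGE2 and 6-keto-PGF1α were measured by GC-MS/MS, and IC50 was determined.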
# [29] = biological target: T3, Prostaglandin G/H synthase 2 (Mus musculus, UniProt Q05769); assay: Inhibition of COX-2 in C57BL/6 mouse brain homogenate; type: tissue-based; outline: as §6
# T3 sequence (Q05769 whole entry): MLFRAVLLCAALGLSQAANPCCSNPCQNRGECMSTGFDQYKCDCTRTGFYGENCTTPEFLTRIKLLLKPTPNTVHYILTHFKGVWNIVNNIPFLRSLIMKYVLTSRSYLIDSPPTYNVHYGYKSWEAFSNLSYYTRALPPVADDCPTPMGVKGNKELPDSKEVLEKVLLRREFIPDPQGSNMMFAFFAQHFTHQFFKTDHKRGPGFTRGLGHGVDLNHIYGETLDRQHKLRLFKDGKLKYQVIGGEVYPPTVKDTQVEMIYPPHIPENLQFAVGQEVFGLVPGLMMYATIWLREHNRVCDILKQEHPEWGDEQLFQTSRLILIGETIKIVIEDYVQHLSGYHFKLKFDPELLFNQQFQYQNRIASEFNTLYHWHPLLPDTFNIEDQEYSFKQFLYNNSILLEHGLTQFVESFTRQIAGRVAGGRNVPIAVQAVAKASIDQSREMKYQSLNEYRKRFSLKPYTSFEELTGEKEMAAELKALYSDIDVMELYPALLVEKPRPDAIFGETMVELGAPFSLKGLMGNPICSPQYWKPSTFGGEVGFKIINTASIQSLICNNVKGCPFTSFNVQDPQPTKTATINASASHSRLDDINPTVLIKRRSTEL
# T1 sequence (Q8NER1 whole entry): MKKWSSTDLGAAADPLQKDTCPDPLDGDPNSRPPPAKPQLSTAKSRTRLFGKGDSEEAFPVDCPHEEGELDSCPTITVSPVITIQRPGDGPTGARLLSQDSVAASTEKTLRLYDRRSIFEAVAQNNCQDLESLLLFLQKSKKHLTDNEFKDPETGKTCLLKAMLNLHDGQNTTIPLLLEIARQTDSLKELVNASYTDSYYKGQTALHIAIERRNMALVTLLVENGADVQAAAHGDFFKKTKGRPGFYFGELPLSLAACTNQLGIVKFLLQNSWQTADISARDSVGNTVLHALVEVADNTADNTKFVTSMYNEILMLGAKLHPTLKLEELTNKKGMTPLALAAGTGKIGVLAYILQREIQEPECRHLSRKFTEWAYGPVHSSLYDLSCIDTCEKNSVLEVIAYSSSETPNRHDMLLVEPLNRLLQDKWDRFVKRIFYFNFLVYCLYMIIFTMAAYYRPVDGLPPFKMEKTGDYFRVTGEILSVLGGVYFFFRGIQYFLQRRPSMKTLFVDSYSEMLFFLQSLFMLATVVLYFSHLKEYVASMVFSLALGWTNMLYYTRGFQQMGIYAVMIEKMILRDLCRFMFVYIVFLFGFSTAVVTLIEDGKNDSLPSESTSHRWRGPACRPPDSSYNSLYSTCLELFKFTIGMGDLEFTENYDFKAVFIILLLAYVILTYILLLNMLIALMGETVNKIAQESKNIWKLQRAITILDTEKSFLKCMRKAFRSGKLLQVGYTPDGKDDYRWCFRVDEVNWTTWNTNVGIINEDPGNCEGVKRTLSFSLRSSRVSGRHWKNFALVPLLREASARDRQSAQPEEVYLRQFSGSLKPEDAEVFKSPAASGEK
# Sequence of Cannabinoid receptor 1 (P21554 whole entry): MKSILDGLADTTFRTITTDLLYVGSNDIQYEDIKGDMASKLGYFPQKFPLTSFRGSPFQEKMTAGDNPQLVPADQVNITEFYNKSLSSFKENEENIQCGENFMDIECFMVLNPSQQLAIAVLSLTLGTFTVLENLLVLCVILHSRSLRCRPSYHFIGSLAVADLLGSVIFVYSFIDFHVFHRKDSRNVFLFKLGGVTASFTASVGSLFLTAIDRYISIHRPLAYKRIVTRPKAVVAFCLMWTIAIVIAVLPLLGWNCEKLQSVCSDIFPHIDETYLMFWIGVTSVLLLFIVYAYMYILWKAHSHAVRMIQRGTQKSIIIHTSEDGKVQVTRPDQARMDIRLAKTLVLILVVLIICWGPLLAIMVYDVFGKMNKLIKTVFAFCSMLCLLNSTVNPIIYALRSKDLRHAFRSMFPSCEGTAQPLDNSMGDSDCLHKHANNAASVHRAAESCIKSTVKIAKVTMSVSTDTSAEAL
# Sequence of Cannabinoid receptor 2 (P34972 whole entry): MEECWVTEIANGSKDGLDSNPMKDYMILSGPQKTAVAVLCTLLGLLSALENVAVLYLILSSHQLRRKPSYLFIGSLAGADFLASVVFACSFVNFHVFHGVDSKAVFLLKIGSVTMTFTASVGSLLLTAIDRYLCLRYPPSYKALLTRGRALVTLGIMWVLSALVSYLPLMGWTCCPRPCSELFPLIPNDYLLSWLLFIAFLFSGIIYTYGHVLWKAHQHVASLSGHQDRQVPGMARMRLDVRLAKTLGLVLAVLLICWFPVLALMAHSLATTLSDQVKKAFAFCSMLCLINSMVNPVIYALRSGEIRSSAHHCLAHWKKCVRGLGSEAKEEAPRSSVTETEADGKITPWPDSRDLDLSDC
structure (smiles),measurement,setting,value
CCCCC/C=C\C/C=C\C/C=C\C/C=C\CCCC(=O)Nc1c(C)n(C)n(-c2ccccc2)c1=O,inhibition,[1],inactive
same,Ki,[2],2.9 µM
same,inhibition,[3],inactive
same,Ki,[4],5.4 µM
CCCCC/C=C\C/C=C\C/C=C\C/C=C\CCCC(=O)N(C)c1c(C)n(C)n(-c2ccccc2)c1=O,inhibition,[5],Dose-dependent effect
same,IC50,[6],5.2 µM
same,IC50,[7],0.355 µM
same,IC50,[8],0.058 µM
same,Ratio IC50,[9],> 200
same,inhibition,[10],30%
same,Ki,[2],7.8 µM
same,inhibition,[11],Dose-dependent effect
same,IC50,[12],13.2 µM
same,Ki,[4],3 µM
same,IC50,[13],0.107 µM
same,inhibition,[14],Active
CCCCC/C=C\C/C=C\C/C=C\C/C=C\CCCC(=O)Nc1ccc(O)cc1,EC50,[15],0.026 µM
Cc1c(N(C)CS(=O)(=O)[O-])c(=O)n(-c2ccccc2)n1C.[Na+] [DIPYRONE SODIUM],Drug metabolism,[16],Active
same,Drug metabolism,[17],Active
same,Drug metabolism,[18],Active
same,Drug metabolism,[19],Active
same,Drug metabolism,[20],Active
same,Drug metabolism,[21],Active
same,Drug metabolism,[22],Active
same,Drug metabolism,[23],Active
same,Drug metabolism,[24],Active
same,Drug metabolism,[25],Active
same,Drug metabolism,[26],Active
same,Drug metabolism,[27],Active
Cc1c(N)c(=O)n(-c2ccccc2)n1C [AMPYRONE],IC50,[28],1000 µM
same,IC50,[29],1000 µM
